# Laboratory results taken from ChEMBL document CHEMBL1629654, “Breakthrough Aspergillus fumigatus and Candida albicans double infection during caspofungin treatment: laboratory characteristics and implication for susceptibility testing” (2009).
# Calls of active or inactive are those of the source. The calls are words filed in the database; no cut-off is given here.
# Experiments:
# [1] = tested on: Candida albicans; test: Antimicrobial activity against Candida albicans isolate C at 2 ug/ml after 48 hrs by agar dilution method; type: functional, organism-based
# Outline: (§1)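 Agar dilution on Sabouraud agar with caspofungin at 0, 0.5, 1 and 2 per ml. Isolates were subcultured 2 days on CHROMagar. Suspensions of 1×10^6 to 5×10^6 CFU/ml in sterile water were diluted 1,500-fold, and approximately 3 to 15 cells were spread per agar surface. Growth or no growth was scored, with repeated testing.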
# [2] = tested on: Candida albicans; test: Antimicrobial activity against Candida albicans isolate R at 25 ug/ml grown on Muller-Hinton agar medium after 24 hrs by disk diffusion method; type: functional
# Outline: (§2)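 Disk diffusion on 90-mm RPMI 1640 with 2% glucose agar or on Mueller-Hinton agar. Plates were swabbed in three directions with a yeast suspension of 1–5 × 10^6 cells/ml. Paper disks (6 mm) held 1, 5 or 25 µg drug. Zone diameters were read at 24 and 48 h; values are means of two experiments.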
# [3] = tested on: Candida albicans; test: Antimicrobial activity against Candida albicans isolate S at 5 ug/ml grown on Muller-Hinton agar medium after 24 hrs by disk diffusion method; type: functional; outline: as §2
# [4] = tested on: Candida albicans; test: Antimicrobial activity against Candida albicans isolate S at 1 ug/ml grown on RPMI 1640 medium after 24 hrs by disk diffusion method; type: functional; outline: as §2
# [5] = tested on: Candida albicans; test: Antimicrobial activity against Candida albicans isolate S at 5 ug/ml grown on RPMI 1640 medium after 48 hrs by disk diffusion method; type: functional; outline: as §2
# [6] = tested on: Clavispora lusitaniae; test: Antimicrobial activity against Candida lusitaniae after 48 hrs by 50% endpoint M27-A2 method; type: functional
# [7] = tested on: Candida albicans; test: Antimicrobial activity against Candida albicans isolate R after 48 hrs by EUCAST microdilution method; type: functional
# Outline: (§3)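 EUCAST broth microdilution, plates read spectrophotometrically at 490 nm. MIC is the lowest dilution giving 50% growth inhibition. C. krusei […] control included in each run.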
# [8] = tested on: Candida tropicalis; test: Antimicrobial activity against Candida tropicalis after 48 hrs
# [9] = tested on: Candida albicans; test: Antimicrobial activity against Candida albicans isolate R at 25 ug/ml grown on RPMI 1640 medium after 24 hrs by disk diffusion method; type: functional; outline: as §2
# [10] = tested on: Candida parapsilosis; test: Antimicrobial activity against Candida parapsilosis after 48 hrs by 80% endpoint M27-A method; conditions: Lodderomyces parapsilosis
# [11] = tested on: Candida albicans; test: Antimicrobial activity against Candida albicans isolate C at 0.5 ug/ml after 48 hrs by agar dilution method; type: functional, organism-based
# Outline: (§4)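 Sabouraud agar wells contained caspofungin 0, 0.5, 1 or 2 µg/ml, or anidulafungin 0, 0.003, 0.125 or 0.5 µg/ml. Isolates were subcultured 2 days on CHROMagar. Suspensions of 1–5 × 10^6 CFU/ml in sterile water were diluted 1,500-fold, and 5 µl (about 3–15 cells) was spread per well. Growth was scored.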
# [12] = tested on: Candida albicans; test: Antimicrobial activity against Candida albicans isolate C at 1 ug/ml after 48 hrs by agar dilution method; type: functional, organism-based; outline: as §1
# [13] = tested on: Pichia kudriavzevii; test: Antimicrobial activity against Candida krusei after 24 hrs by M27-A3 method; type: functional
# [14] = tested on: Clavispora lusitaniae; test: Antimicrobial activity against Candida lusitaniae after 48 hrs by Etest; type: functional
# [15] = tested on: Candida albicans; test: Antimicrobial activity against Candida albicans after 48 hrs
# [16] = tested on: Candida albicans; test: Antimicrobial activity against Candida albicans after 48 hrs by Etest; type: functional
# [17] = tested on: Clavispora lusitaniae; test: Antimicrobial activity against Candida lusitaniae after 48 hrs by NCCLS microdilution method; type: functional
# [18] = tested on: Candida albicans; test: Antimicrobial activity against Candida albicans isolate R after 24 hrs by microdilution method; type: functional
# Outline: (§5)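 Broth microdilution in microtiter plates, read spectrophotometrically at 490 nm. MIC taken as the lowest drug dilution giving 50% growth inhibition. C. krusei […] run as control in each run. Read at 24 h and 48 h; trailing growth noted at 48 h.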
# [19] = tested on: Candida albicans; test: Antimicrobial activity against Candida albicans after 48 hrs by 80% endpoint M27-A2 method; type: functional
# [20] = tested on: Candida albicans; test: Antimicrobial activity against Candida albicans after 48 hrs by broth microdilution method; type: functional
# [21] = tested on: Candida albicans; test: Antimicrobial activity against Candida albicans isolate R at 0.5 ug/ml after 48 hrs by agar dilution method; type: functional, organism-based; outline: as §4
# [22] = tested on: Candida albicans; test: Antimicrobial activity against Candida albicans isolate R at 25 ug/ml grown on Muller-Hinton agar medium after 48 hrs by disk diffusion method; type: functional; outline: as §2
# [23] = tested on: Candida albicans; test: Antimicrobial activity against Candida albicans isolate R at 1 ug/ml grown on Muller-Hinton agar medium after 48 hrs by disk diffusion method; type: functional; outline: as §2
# [24] = tested on: Candida albicans; test: Antimicrobial activity against Candida albicans isolate S at 25 ug/ml grown on Muller-Hinton agar medium after 48 hrs by disk diffusion method; type: functional; outline: as §2
# [25] = tested on: Candida albicans; test: Antimicrobial activity against Candida albicans isolate C after 24 hrs by microdilution method; type: functional; outline: as §5
# [26] = tested on: Candida parapsilosis; test: Antimicrobial activity against Candida parapsilosis after 48 hrs by broth microdilution method; type: functional; conditions: Lodderomyces parapsilosis
# [27] = tested on: Candida albicans; test: Antimicrobial activity against Candida albicans isolate R at 5 ug/ml grown on RPMI 1640 medium after 24 hrs by disk diffusion method; type: functional; outline: as §2
# [28] = tested on: Meyerozyma guilliermondii; test: Antimicrobial activity against Candida guilliermondii after 48 hrs by M27-A method
# [29] = tested on: Candida parapsilosis; test: Antimicrobial activity against Candida parapsilosis after 48 hrs by M27-A method; conditions: Lodderomyces parapsilosis
# [30] = tested on: Candida albicans; test: Antimicrobial activity against Candida albicans isolate S at 25 ug/ml grown on RPMI 1640 medium after 48 hrs by disk diffusion method; type: functional; outline: as §2
# [31] = tested on: Candida albicans; test: Antimicrobial activity against Candida albicans isolate R at 1 ug/ml grown on RPMI 1640 medium after 24 hrs by disk diffusion method; type: functional; outline: as §2
# [32] = tested on: Pichia kudriavzevii; test: Antimicrobial activity against Candida krusei after 48 hrs by 80% endpoint M27-A2 method; type: functional
# [33] = tested on: Nakaseomyces glabratus; test: Antimicrobial activity against Candida glabrata after 48 hrs by 50% endpoint M27-A2 method; type: functional
# [34] = tested on: Candida albicans; test: Antimicrobial activity against Candida albicans isolate R at 5 ug/ml grown on Muller-Hinton agar medium after 48 hrs by disk diffusion method; type: functional; outline: as §2
# [35] = tested on: Candida albicans; test: Antimicrobial activity against Candida albicans isolate S at 1 ug/ml grown on Muller-Hinton agar medium after 24 hrs by disk diffusion method; type: functional; outline: as §2
# [36] = tested on: Candida albicans; test: Antimicrobial activity against Candida albicans after 48 hrs by NCCLS microdilution method; type: functional
# [37] = tested on: Candida albicans; test: Antimicrobial activity against Candida albicans isolate R at 25 ug/ml grown on RPMI 1640 medium after 48 hrs by disk diffusion method; type: functional; outline: as §2
# [38] = tested on: Meyerozyma guilliermondii; test: Antimicrobial activity against Candida guilliermondii after 24 hrs by M27-A3 method; type: functional
# [39] = tested on: Candida albicans; test: Antimicrobial activity against Candida albicans obtained from hemodialysis catheter tip 35 days after admission by Etest; type: functional
# Outline: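 Etest on RPMI 1640 agar with 2% glucose, performed according to the manufacturer's recommendations.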
# [40] = tested on: Candida albicans; test: Antimicrobial activity against Candida albicans obtained from urine of patient 21 days after admission by EUCAST microdilution method; type: functional; conditions: 504 h; outline: as §3
# [41] = tested on: Nakaseomyces glabratus; test: Antimicrobial activity against Candida glabrata after 48 hrs by broth microdilution method; type: functional
smiles,measurement,setting,value
CC[C@H](C)C[C@H](C)CCCCCCCCC(=O)N[C@H]1C[C@@H](O)[C@@H](NCCN)NC(=O)[C@@H]2[C@@H](O)CCN2C(=O)[C@H]([C@H](O)CCN)NC(=O)[C@H]([C@H](O)[C@@H](O)c2ccc(O)cc2)NC(=O)[C@@H]2C[C@@H](O)CN2C(=O)[C@H]([C@@H](C)O)NC1=O [CASPOFUNGIN],growth inhibition (GI),[1],Active
same,inhibition zone (IZ),[2],13.4 mm
same,inhibition zone (IZ),[3],19.2 mm
same,inhibition zone (IZ),[4],10.7 mm
same,inhibition zone (IZ),[5],21 mm
same,MIC90,[6],2 µg/mL
same,MIC,[7],1 µg/mL
same,MIC90,[8],0.5 µg/mL
same,inhibition zone (IZ),[9],12.4 mm
same,MIC90,[10],2 µg/mL
same,growth inhibition (GI),[11],Active
same,growth inhibition (GI),[12],Active
same,MIC90,[13],0.25 µg/mL
same,MIC90,[14],2 µg/mL
same,MIC90,[15],0.25 µg/mL
same,MIC90,[16],0.25 µg/mL
same,MIC90,[17],2 µg/mL
same,MIC,[18],1 µg/mL
same,MIC90,[19],0.5 µg/mL
same,MIC90,[20],0.25 µg/mL
same,growth inhibition (GI),[21],inactive
same,inhibition zone (IZ),[22],12.7 mm
same,inhibition zone (IZ),[23],6.1 mm
same,inhibition zone (IZ),[24],24.9 mm
same,MIC,[25],≤ 0.06 µg/mL
same,MIC90,[26],2 µg/mL
same,inhibition zone (IZ),[27],8.6 mm
same,MIC90,[28],> 8 µg/mL
same,MIC90,[29],4 µg/mL
same,inhibition zone (IZ),[30],26.4 mm
same,inhibition zone (IZ),[31],6.2 mm
same,MIC90,[32],2 µg/mL
same,MIC90,[33],1 µg/mL
same,inhibition zone (IZ),[34],8.8 mm
same,inhibition zone (IZ),[35],12.1 mm
same,MIC90,[36],0.5 µg/mL
same,inhibition zone (IZ),[37],11.9 mm
same,MIC90,[38],1 µg/mL
same,MIC,[39],32 µg/mL
same,MIC,[40],1 µg/mL
same,MIC90,[41],0.5 µg/mL
